In ChEMBL document CHEMBL1131162, “Bisquinolines. 2. Antimalarial N,N-bis(7-chloroquinolin-4-yl)heteroalkanediamines” (J Med Chem, 1998):

Experiments:
Mus musculus [1] = assay: (§1) Number of Plasmodium berghei infected mice died on day 8 at 160 mg/kg; type: functional
In short: (§2)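 Male mice infected with drug-sensitive P. berghei KBG 173; single subcutaneous dose given 3 days postinfection, five mice per dose; survival followed, with cure (C) meaning survival to 60 days postinfection and deaths 0–2 days after treatment scored as toxicity (T).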

Mus musculus [2] = assay: Number of Plasmodium berghei infected mice died on day 13 at 40 mg/kg; type: functional; in short: as §2
Plasmodium falciparum [3] = assay: Antimalarial activity against Plasmodium falciparum D6 in vitro.; type: functional, organism-based
Mus musculus [4] = assay: Number of Plasmodium berghei infected mice cured after administration of 160 mg/kg dose; type: functional
Mus musculus [5] = assay: Number of Plasmodium berghei infected mice cured after administration of 640 mg/kg; type: functional
Mus musculus [6] = assay: Number of Plasmodium berghei infected mice died on day 9 at 40 mg/kg; type: functional
Plasmodium falciparum [7] = assay: In vitro antimalarial activity against chloroquine-resistant Plasmodium falciparum W2; type: functional, organism-based
Plasmodium falciparum [8] = assay: In vitro inhibition of hematin polymerization in Plasmodium falciparum; type: functional
Mus musculus [9] = assay: (§3) Number of Plasmodium berghei infected mice died on day 7 at 40 mg/kg; type: functional; in short: as §2
Mus musculus [10] = assay: Number of Plasmodium berghei infected mice died on day 8 at 40 mg/kg; type: functional; in short: as §2
Mus musculus [11] = assay: Number of Plasmodium berghei infected mice died on day 10 at 160 mg/kg; type: functional; in short: as §2
Plasmodium falciparum [12] = assay: Inhibition of hematin polymerization in Plasmodium falciparum; type: functional
Mus musculus [13] = assay: Number of Plasmodium berghei infected mice died on day 10 at 40 mg/kg; type: functional; in short: as §2
Mus musculus [14] = assay: Number of Plasmodium berghei infected mice died on day 18 at 160 mg/kg; type: functional; in short: as §2
Mus musculus [15] = assay: Number of Plasmodium berghei infected mice died on day 13 at 640 mg/kg; type: functional; in short: as §2
Mus musculus [16] = assay: Number of Plasmodium berghei infected mice died on day 29 at 640 mg/kg; type: functional; in short: as §2
Mus musculus [17] = assay: Number of Plasmodium berghei infected mice died on day 9 at 160 mg/kg; type: functional; in short: as §2
Mus musculus [18] = assay: Number of Plasmodium berghei infected mice died on day 24 at 640 mg/kg; type: functional; in short: as §2
Mus musculus [19] = assay: Number of Plasmodium berghei infected mice died on day 14 at 640 mg/kg; type: functional; in short: as §2
Mus musculus [20] = assay: as §1; type: functional; remark: listed apart in the source
Mus musculus [21] = assay: as §3; type: functional; remark: listed apart in the source
Mus musculus [22] = assay: Number of Plasmodium berghei infected mice died on day 33 at 640 mg/kg; type: functional; in short: as §2
Mus musculus [23] = assay: Number of Plasmodium berghei infected mice died on day 13 at 160 mg/kg; type: functional; in short: as §2
Mus musculus [24] = assay: Number of Plasmodium berghei infected mice died on day 11 at 40 mg/kg; type: functional; in short: as §2
Mus musculus [25] = assay: (§4) Number of Plasmodium berghei infected mice died on day 12 at 640 mg/kg; type: functional
Mus musculus [26] = assay: Number of Plasmodium berghei infected mice died on day 16 at 640 mg/kg; type: functional; in short: as §2
Mus musculus [27] = assay: Number of Plasmodium berghei infected mice cured after administration of the dose 640 mg/kg; type: functional; in short: as §2
Mus musculus [28] = assay: Number of Plasmodium berghei infected mice died on day 16 at 160 mg/kg; type: functional; in short: as §2
Mus musculus [29] = assay: (§5) Number of Plasmodium berghei infected mice died on day 6 at 40 mg/kg; type: functional; in short: as §2
Mus musculus [30] = assay: Number of Plasmodium berghei infected mice died on day 7 at 160 mg/kg; type: functional; in short: as §2
Mus musculus [31] = assay: (§6) Number of Plasmodium berghei infected mice died on day 6 at 160 mg/kg; type: functional; in short: as §2
Mus musculus [32] = assay: Number of Plasmodium berghei infected mice died on day 7 at 640 mg/kg; type: functional; in short: as §2
Mus musculus [33] = assay: Number of Plasmodium berghei infected mice died on day 19 at 640 mg/kg; type: functional; in short: as §2
Mus musculus [34] = assay: Number of Plasmodium berghei infected mice died on day 12 at 160 mg/kg; type: functional; in short: as §2
Mus musculus [35] = assay: Number of Plasmodium berghei infected mice died on day 14 at 160 mg/kg; type: functional; in short: as §2
Mus musculus [36] = assay: Number of Plasmodium berghei infected mice cured after administration of a compound dose 640 mg/kg; type: functional
Mus musculus [37] = assay: as §5; type: functional; remark: listed apart in the source
Mus musculus [38] = assay: as §6; type: functional; remark: listed apart in the source
Mus musculus [39] = assay: Number of Plasmodium berghei infected mice died on day 6 at 640 mg/kg; type: functional
Mus musculus [40] = assay: Number of Plasmodium berghei infected mice died on day 17 at 160 mg/kg; type: functional; in short: as §2
Mus musculus [41] = assay: Number of Plasmodium berghei infected mice died on day 22 at 640 mg/kg; type: functional; in short: as §2
Mus musculus [42] = assay: Number of Plasmodium berghei infected mice died on day 18 at 640 mg/kg; type: functional; in short: as §2
Mus musculus [43] = assay: Number of Plasmodium berghei infected mice died on day 12 at 40 mg/kg; type: functional; in short: as §2
Mus musculus [44] = assay: Number of Plasmodium berghei infected mice died on day 20 at 640 mg/kg; type: functional; in short: as §2
Mus musculus [45] = assay: Number of Plasmodium berghei infected mice died at 160 mg/kg; Curative; type: functional; in short: as §2
Mus musculus [46] = assay: Number of Plasmodium berghei infected mice died at 640 mg/kg; Curative; type: functional; in short: as §2
Mus musculus [47] = assay: as §4; type: functional; in short: as §2; remark: listed apart in the source
Mus musculus [48] = assay: Number of Plasmodium berghei infected mice died on day 11 at 160 mg/kg; type: functional
Mus musculus [49] = assay: Number of Plasmodium berghei infected mice died on day 26 at 160 mg/kg; type: functional; in short: as §2
Mus musculus [50] = assay: Number of Plasmodium berghei infected mice died on day 15 at 40 mg/kg; type: functional; in short: as §2
Mus musculus [51] = assay: Number of Plasmodium berghei infected mice died on day 25 at 640 mg/kg; type: functional; in short: as §2
Mus musculus [52] = assay: Number of Plasmodium berghei infected mice died at 40 mg/kg; Curative; type: functional; in short: as §2
Mus musculus [53] = assay: Number of Plasmodium berghei infected mice died on day 14 at 40 mg/kg; type: functional; in short: as §2
Mus musculus [54] = assay: Number of Plasmodium berghei infected mice died at 640 mg/kg; Toxic; type: functional; in short: as §2
Mus musculus [55] = assay: Number of Plasmodium berghei infected mice died on day 20 at 160 mg/kg; type: functional; in short: as §2
Mus musculus [56] = assay: Number of Plasmodium berghei infected mice died on day 16 at 40 mg/kg; type: functional; in short: as §2
Mus musculus [57] = assay: Number of Plasmodium berghei infected mice died on day 23 at 160 mg/kg; type: functional; in short: as §2

| SMILES | IC50 (Plasmodium falciparum [3]) [µM] | Number (Mus musculus [6]) | IC50 (Plasmodium falciparum [7]) [µM] | IC50 (Plasmodium falciparum [8]) [µM] | Number (Mus musculus [9]) | Number (Mus musculus [10]) | Number (Mus musculus [11]) | IC50 (Plasmodium falciparum [12]) [µM] | Number (Mus musculus [14]) | Number (Mus musculus [15]) | Number (Mus musculus [19]) | Number (Mus musculus [21]) | Number (Mus musculus [23]) | also measured |
| --- | --- | --- | --- | --- | --- | --- | --- | --- | --- | --- | --- | --- | --- | --- |
| Clc1ccc2c(NCCOCCOCCNc3ccnc4cc(Cl)ccc34)ccnc2c1 | 0.0025 | 2 | 0.0099 | 15 | 2 | – | – | – | – | – | – | – | – | Number (Mus musculus [1]): 3; Number (Mus musculus [2]): 1; Number (Mus musculus [4]): 1; Number (Mus musculus [5]): 1 |
| Clc1ccc2c(NCCOCCNc3ccnc4cc(Cl)ccc34)ccnc2c1 | 0.016 | – | 0.089 | – | – | 3 | 1 | 20 | 1 | 2 | 1 | 1 | – | Number (Mus musculus [13]): 1; Number (Mus musculus [16]): 1; Number (Mus musculus [17]): 2; Number (Mus musculus [18]): 1; Number (Mus musculus [20]): 1 |
| CN(CCCNc1ccnc2cc(Cl)ccc12)CCCNc1ccnc2cc(Cl)ccc12 | 0.0059 | 2 | 0.0028 | – | – | 2 | – | 8 | 2 | 1 | 1 | – | 3 | Number (Mus musculus [22]): 1; Number (Mus musculus [24]): 1; Number (Mus musculus [25]): 1; Number (Mus musculus [26]): 1 |
| Clc1ccc2c(N3CCN(CN4CCN(c5ccnc6cc(Cl)ccc56)CC4)CC3)ccnc2c1 | > 1 | – | > 1 | > 2500 | 4 | – | 1 | – | – | – | – | – | – | Number (Mus musculus [17]): 3; Number (Mus musculus [27]): 3; Number (Mus musculus [28]): 1; Number (Mus musculus [29]): 1 |
| Clc1ccc2c(NCCCCCCNCCCCCCNc3ccnc4cc(Cl)ccc34)ccnc2c1 | 0.011 | – | 0.0054 | 7 | 1 | – | – | – | – | – | – | – | – | Number (Mus musculus [30]): 3; Number (Mus musculus [31]): 2; Number (Mus musculus [29]): 4; Number (Mus musculus [32]): 5 |
| Clc1ccc2c(NCCCOCCOCCOCCCNc3ccnc4cc(Cl)ccc34)ccnc2c1 | 0.024 | 3 | 0.048 | 20 | – | 1 | – | – | – | – | 1 | – | 1 | Number (Mus musculus [33]): 1; Number (Mus musculus [24]): 1; Number (Mus musculus [34]): 2; Number (Mus musculus [35]): 2; Number (Mus musculus [36]): 3 |
| Clc1ccc2c(NCCCNCCNc3ccnc4cc(Cl)ccc34)ccnc2c1 | 0.026 | – | 0.007 | – | – | – | – | 16 | – | – | – | 1 | – | Number (Mus musculus [37]): 4; Number (Mus musculus [38]): 5; Number (Mus musculus [39]): 5 |
| Clc1ccc2c(NCCN3CCN(c4ccnc5cc(Cl)ccc45)CC3)ccnc2c1 | 0.0012 | 1 | 0.009 | – | – | 1 | – | 5 | – | – | – | – | 3 | Number (Mus musculus [40]): 1; Number (Mus musculus [2]): 2; Number (Mus musculus [41]): 1; Number (Mus musculus [42]): 1; Number (Mus musculus [43]): 1; Number (Mus musculus [44]): 1; Number (Mus musculus [45]): 1; Number (Mus musculus [26]): 1; Number (Mus musculus [35]): 1; Number (Mus musculus [46]): 1 |
| Clc1ccc2c(NCCCOCCCCOCCCNc3ccnc4cc(Cl)ccc34)ccnc2c1 | 0.022 | 2 | 0.021 | – | – | 1 | 2 | 19 | – | 2 | – | 1 | – | Number (Mus musculus [13]): 1; Number (Mus musculus [47]): 3; Number (Mus musculus [48]): 1; Number (Mus musculus [34]): 1; Number (Mus musculus [49]): 1 |
| CCN(CC)CCCC(C)Nc1ccnc2cc(Cl)ccc12 (stereo not drawn) [CHLOROQUINE] | – | – | – | – | – | – | – | – | 1 | – | – | – | – | Number (Mus musculus [50]): 1; Number (Mus musculus [51]): 1; Number (Mus musculus [43]): 1; Number (Mus musculus [52]): 1; Number (Mus musculus [53]): 2; Number (Mus musculus [54]): 3; Number (Mus musculus [45]): 1; Number (Mus musculus [28]): 1; Number (Mus musculus [55]): 1; Number (Mus musculus [56]): 1; Number (Mus musculus [57]): 1 |
